# RBBP9 inhibitor – blocks human serine hydrolase RBBP9; O75884; recombinant RBBP9, FP-Rh probe fluorescence polarization; inhibition, % at 7.94 µM; 220,000 compounds, 0.2% hits;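 active = inhibition above the campaign mean of all tested compounds plus 3 SD, cut at about 14% in these data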;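 also: plate controls were DMSO wells with RBBP9 for no effect and wells lacking RBBP9 protein for full effect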
# Target sequence (O75884 whole entry, looked up): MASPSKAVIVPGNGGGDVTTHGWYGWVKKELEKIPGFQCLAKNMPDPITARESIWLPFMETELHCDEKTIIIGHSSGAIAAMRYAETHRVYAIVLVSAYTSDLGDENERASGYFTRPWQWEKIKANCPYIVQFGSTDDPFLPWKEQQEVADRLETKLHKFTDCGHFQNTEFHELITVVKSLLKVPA
#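 Assay system: recombinant human RBBP9; Reagent: Serine-hydrolase probe FP-Rh, 375 nM pre-mixing; Doses: 7.94 µM single dose, 0.794% DMSO; Incubation: 30 min then 45 min, 25 °C; Detection: fluorescence polarization (mP), excitation 525 nm, emission 598 nm; Evaluation: percent inhibition from mP, scaled between DMSO and no-protein wells.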
# eIF4E 4G PPI – blocks eIF4E binding to eIF4G; inhibition, % at 21.7 µM; 220,000 compounds, 0.37% hits; TR-FRET eIF4E-eIF4GI(517-606) binding, 2 h; P63073+Q04637;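 also: 0% = full FRET control wells and 100% = background wells lacking eIF4GI fragment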
# Wee1 degr inh – human Wee1 degradation inhibition, primary screen. P30291. HeLa Luc-Wee1K328M stability, luciferase luminescence; 100% = proteasome inhibitor MG132 effect. reporter increase, % at 5 µM. 220,000 compounds, 1.2% hits;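 active = activation above the mean of all tested compounds plus 3 SD, set per screening run, cut at about 8.8% in these data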;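 also: cells exposed to compound for 20 h before luminescence read; 0% = DMSO alone and 100% = MG132 at 30 µM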
# 14-3-3 Bad PPI – disrupts binding of bovine 14-3-3 zeta to phospho-Bad peptide. P63103. TR-FRET 14-3-3zeta/Dy647-pBad peptide displacement, 1 h. inhibition, % at 21.7 µM. 220,000 compounds, 0.71% hits. AID 781;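 active = inhibition above about 70%, limit read from the data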;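 also: 0% = full 14-3-3 plus peptide FRET controls and 100% = background without 14-3-3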
# Target sequence (P63103 whole entry, looked up): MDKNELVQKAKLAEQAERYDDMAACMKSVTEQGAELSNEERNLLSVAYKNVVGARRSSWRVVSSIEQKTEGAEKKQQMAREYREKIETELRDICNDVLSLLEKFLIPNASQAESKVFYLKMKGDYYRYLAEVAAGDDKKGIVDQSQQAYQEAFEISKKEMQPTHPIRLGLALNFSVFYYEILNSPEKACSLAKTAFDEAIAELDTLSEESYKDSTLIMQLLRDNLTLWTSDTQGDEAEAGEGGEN
# p47phox inh – blocks human p47phox regulatory protein of NADPH oxidases; P14598; p47phox/p22phox peptide binding, fluorescence polarization, 2 h; inhibition, % at 24.7 µM; 220,000 compounds, 0.53% hits; AID 1274;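 also: 0% = p47phox with labelled peptide and 100% = labelled peptide alone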
# The depositor's hits bear a star; . = no result given; [ ] = remark or other dose. Rows were chosen to be rich in hits. Some 2.8% of all compounds tested hit in one or more screens of this group.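 The calls were made as follows, unless noted: active = inhibition above about 30% (limit read from the data); inactive = the rest.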
SMILES,RBBP9 inhibitor,eIF4E 4G PPI,Wee1 degr inh,14-3-3 Bad PPI,p47phox inh
O=C(c1cccnc1)N1CCN(Cc2cccc(F)c2)CC1,2,20,0,75*,-14
Cc1ccccc1NC1=C/C(=N\S(=O)(=O)c2cccs2)c2ccccc2C1=O,-2,-14,-1,7,14
COc1cc(OC)cc(C(=O)NC(=S)Nc2ccc(NC(=O)c3ccco3)cc2)c1,-2,0,2,-8,9
O=c1[nH]c2ccc(S(=O)(=O)Nc3ccc(-c4nnc5n4CCCCC5)cc3)cc2o1,4,-19,0,-2,56*
O=[N+]([O-])c1ccccc1OCC(O)CNC1CCCC1 (stereo unspecified),2,-10,-3,3,-4
CCN1CCN(Cc2ccc(NC(=O)c3ccc(C)c(NC(=O)C(=O)c4c[nH]c5ccccc45)c3)cc2C(F)(F)F)CC1,.,12,.,21,59*
O=C(COC(=O)CNC(=O)c1cccc([N+](=O)[O-])c1)NCc1ccco1,-5,-2,-2,-10,-11
CCc1oc(C(=O)O)cc1CN(CC)CC,2,1,1,14,-2
Cc1nc(-c2ccc(-n3nncc3-c3ccco3)cc2)cs1,-13,6,-1,0,-5
Cc1ccc(S(=O)(=O)C2(C(=O)NCc3ccccc3Cl)CC2)cc1,-9,4,4,8,-9
CC(C)N(Cc1ccccc1)CC(O)COc1ccc(S(=O)(=O)N2CCOCC2)cc1Cl (stereo unspecified),-2,7,-2,0,1
O=C(Nc1ccc(Oc2ncnc3cc(Cl)ccc23)nc1)Nc1cccc(C(F)(F)F)c1,-3,-2,4,14,-11
Cc1cc(NC(=O)CSc2nc3c(sc4ccccc43)c(=O)n2CCc2ccccc2)n[nH]1,-1,-4,2,13,32*
O=c1[nH]c(=S)[nH]cc1Oc1ccc(Cl)cc1Cl,3,-5,9.0*,-8,-11
Cc1cc(N2CCN(c3ccccc3)CC2)nc(-c2ccccc2)n1,-1,1,-3,-6,-8
O=c1[nH]c(/C=C/c2cccc3ccccc23)nc2ccccc12,-17,24,4,58,54*
Cc1ccc(NC(=O)c2cc(NC(=O)c3ccco3)ccc2N2CCOCC2)cc1Cl,6,0,-2,0,-4
O=c1c2c(-c3cccs3)csc2ncn1-c1ccc(Br)cc1,-9,0,9.1*,0,-22
O=S(=O)(Nc1nc(-c2sccc2Cl)cs1)c1cc(Cl)ccc1Cl,0,9,3,87*,-80
O=C(N/C(=C/c1cccnc1)C(=O)N1CCOCC1)c1ccccc1F,-7,1,0,-5,-4
CC1(C)Cc2c(ccc3ccccc23)/C(=C/C(=O)N2CCCCC2)N1,-5,1,0,71*,-22
CN1C(=O)C(c2nnc(Nc3cccc4ccccc34)s2)C2CC1(C)Oc1ccccc12 (stereo unspecified),-7,2,-3,-29,-13
Cc1cc(=O)oc2cc(OS(C)(=O)=O)ccc12,-6,3,1,6,-6
COC(=O)CSc1nccc(C)n1,0,1,4,0,-8
CC(C)COc1ccc(C(=O)CCN2CCCCC2)cc1,-7,2,6,79*,-2
SMILES,RBBP9 inhibitor,eIF4E 4G PPI,Wee1 degr inh,14-3-3 Bad PPI,p47phox inh
O=C(CN1CCCCCCC1)Nc1cc(Cl)cc(Cl)c1,-5,-2,0,-3,-8
Cc1ccc(CNC(=O)CCS(=O)(=O)c2cc(Br)cc3c2N(C(=O)C2CC2)CC3)o1,-11,0,-2,7,-6
CCOC(=O)c1sc2cccc(Cl)c2c1N,-4,5,2,-8,-4
Cc1cc(C)cc(OCC(=O)Nc2ccc(N3CCCC3)cc2)c1,-2,9,-2,100*[fluorescence artefact?],29
O=C(COc1ccc([N+](=O)[O-])cc1)Nc1ccc(C(=O)Nc2ccccc2C(=O)O)cc1,-8,2,-1,12,48*
O=C1CC(=C(c2ccccc2)c2ccccc2)C(=O)N1CCCCN1CCN(c2ccccc2)CC1,-5,7,2,76*,-70
CC(C)[C@@H](N)C(=O)N/N=C/c1ccc2ncccc2c1,5,-1,18*,0,-7
Cc1ccc2oc(Nc3nc(-c4ccccc4)cc(=O)[nH]3)nc2c1,-5,23,-3,88*,45*
